Consider eleven compounds from ChEMBL document CHEMBL4819106, “Aminopyrazole based CDK9 PROTAC sensitizes pancreatic cancer cells to venetoclax” (Bioorg Med Chem Lett, 2021).

For assay [1], the target named is T1, Protein cereblon/Cyclin-dependent kinase 9 (Homo sapiens, UniProt P50750+Q96SW2). In words: Protac activity at CDK9/CRBN in human HEK293 cells assessed as degradation of CDK9 at 0.01 to 10 uM incubated for 24 hrs by Western blot analysis. The assay is classed as cell-based. Conditions: dose 0.01-10 µM. The essentials: (§1)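 HEK293 cells were treated with increasing concentrations (0.01–10 μM) for 24 hr. Lysates were analysed by western blot for CDK9 degradation.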
Target sequence in this assay (P50750 whole entry, looked up): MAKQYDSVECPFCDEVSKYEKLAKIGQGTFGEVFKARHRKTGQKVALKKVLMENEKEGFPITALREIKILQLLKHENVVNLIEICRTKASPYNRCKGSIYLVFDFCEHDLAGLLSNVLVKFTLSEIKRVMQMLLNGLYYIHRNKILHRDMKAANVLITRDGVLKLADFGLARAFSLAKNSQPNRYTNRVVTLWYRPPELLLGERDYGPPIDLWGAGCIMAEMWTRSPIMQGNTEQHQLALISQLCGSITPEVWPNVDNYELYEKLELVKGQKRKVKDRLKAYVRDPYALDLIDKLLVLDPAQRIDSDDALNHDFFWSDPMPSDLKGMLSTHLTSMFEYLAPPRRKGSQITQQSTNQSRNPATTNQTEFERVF
Target sequence in this assay (Q96SW2 whole entry, looked up): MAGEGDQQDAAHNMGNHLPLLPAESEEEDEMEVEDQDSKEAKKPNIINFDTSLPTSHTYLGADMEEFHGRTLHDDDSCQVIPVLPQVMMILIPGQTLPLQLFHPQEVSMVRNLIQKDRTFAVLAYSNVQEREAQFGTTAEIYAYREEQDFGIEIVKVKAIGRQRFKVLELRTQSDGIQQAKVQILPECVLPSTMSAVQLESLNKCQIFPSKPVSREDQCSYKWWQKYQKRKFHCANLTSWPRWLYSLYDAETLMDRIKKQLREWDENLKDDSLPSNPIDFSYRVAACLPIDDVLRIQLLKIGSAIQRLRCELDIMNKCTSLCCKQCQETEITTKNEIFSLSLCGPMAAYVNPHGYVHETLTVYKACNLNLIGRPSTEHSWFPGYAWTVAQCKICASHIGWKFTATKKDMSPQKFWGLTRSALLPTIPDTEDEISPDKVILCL
(A western blot detects proteins with antibodies after separation by electrophoresis.)

For assay [2], the target named is Cyclin-dependent kinase 7 (Homo sapiens) (UniProt P50613). In words: Inhibition of CDK7 in human HEK293 cells assessed as reduction in CDK7 level at 10 uM incubated for 24 hrs by Western blot analysis. Type of assay: cell-based. The essentials: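 HEK293 cells were treated at indicated concentrations for 24 h. Lysates were analysed by western blot and probed for CDK family members, including CDK7 and CDK9.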

The target of assay [3] is T1, Protein cereblon/Cyclin-dependent kinase 9. The assay is described as follows: Protac activity at CDK9/CRBN in human HEK293 cells assessed as degradation of CDK9 incubated for 24 hrs by Western blot analysis. The assay is classed as cell-based. The essentials:
as §1
Target sequence in this assay (P50750 whole entry): as the sequence (P50750 whole entry, looked up) above
Target sequence in this assay (Q96SW2 whole entry): as the sequence (Q96SW2 whole entry, looked up) above

A further assay has as its system MIA PaCa-2. The assay is described as follows: Antiproliferative activity against human MIA PaCa-2 cells assessed as cell growth inhibition at 5 uM measured after 3 days by Prestoblue assay relative to control. The assay is classed as functional. To be noted: MIA PaCa-2, 72 h, time 3 day, read-out: GI. The gist of the method: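 MiaPaCa2 cells were exposed for 3 days to single agents (Bcl2-family inhibitors or CDK9 degrader) at equimolar concentration. Viability was read by PrestoBlue.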

In assay [4] the target is T2, Cyclin-dependent kinase 5 (Homo sapiens, UniProt Q00535). In words: Inhibition of CDK5 (unknown origin).
The target in assay [5] is T3, Cyclin-dependent kinase 9 (Homo sapiens, UniProt P50750). In words: Inhibition of CDK9 (unknown origin).
Assay [6] deals with T2, Cyclin-dependent kinase 5. The assay is described as follows: Binding affinity to CDK5 (unknown origin).
Assay [7] addresses T3, Cyclin-dependent kinase 9. In words: Binding affinity to CDK9 (unknown origin).

Molecules are shown by their SMILES. Active and inactive are the calls of the source. No cut-off for these calls is given here.

T2 sequence (Q00535 whole entry): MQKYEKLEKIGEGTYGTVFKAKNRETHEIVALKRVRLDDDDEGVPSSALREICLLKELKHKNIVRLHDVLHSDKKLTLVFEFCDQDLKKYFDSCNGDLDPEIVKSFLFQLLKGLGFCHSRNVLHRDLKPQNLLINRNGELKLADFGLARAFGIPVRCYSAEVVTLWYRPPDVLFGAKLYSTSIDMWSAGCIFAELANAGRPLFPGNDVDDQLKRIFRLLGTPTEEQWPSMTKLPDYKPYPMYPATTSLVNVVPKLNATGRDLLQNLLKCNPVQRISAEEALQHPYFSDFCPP
T3 sequence (P50750 whole entry): as the sequence (P50750 whole entry, looked up) above
Sequence of Cyclin-dependent kinase 7 (Homo sapiens) (P50613 whole entry): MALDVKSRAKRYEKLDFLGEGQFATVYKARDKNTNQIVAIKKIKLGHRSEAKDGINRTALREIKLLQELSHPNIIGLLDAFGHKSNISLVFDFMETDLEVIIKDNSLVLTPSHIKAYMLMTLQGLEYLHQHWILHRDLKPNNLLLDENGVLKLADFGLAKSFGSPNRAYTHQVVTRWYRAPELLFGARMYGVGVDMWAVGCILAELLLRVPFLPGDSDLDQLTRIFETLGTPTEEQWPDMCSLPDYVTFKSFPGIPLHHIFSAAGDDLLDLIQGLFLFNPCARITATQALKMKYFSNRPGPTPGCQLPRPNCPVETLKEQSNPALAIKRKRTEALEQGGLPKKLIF

On to `O=C(COc1ccc(CC(=O)Nc2cc(C3CCC3)[nH]n2)cc1)NCCCOCCOCCOCCCNc1cccc2c1C(=O)N(C1CCC(=O)NC1=O)C2=O` (centres undefined), for which, in assay [1], the outcome was inactive.

For the compound `CN1CC[C@H](c2c(O)cc(O)c3c(=O)cc(-c4ccccc4Cl)oc23)[C@H](O)C1`, the result in assay [2] was inactive.

Take `O=C(COc1ccc(CC(=O)Nc2cc(C3CCC3)[nH]n2)cc1)NCCCCCCCCNc1cccc2c1C(=O)N(C1CCC(=O)NC1=O)C2=O` (centres undefined): in assay [3], the DC50 was found to be 1000 nM.

As for `CC1(C)CCC(c2ccc(Cl)cc2)=C(CN2CCN(c3ccc(C(=O)NS(=O)(=O)c4ccc(N[C@H](CCN5CCOCC5)CSc5ccccc5)c(S(=O)(=O)C(F)(F)F)c4)cc3)CC2)C1` [NAVITOCLAX], the inhibition of growth at 5 µM in the assay with MIA PaCa-2 came out at 50%.

Take `O=C(COc1ccc(CC(=O)Nc2cc(C3CCC3)[nH]n2)cc1)NCCOCCOCCNc1cccc2c1C(=O)N(C1CCC(=O)NC1=O)C2=O` (centres undefined): the outcome in assay [1] was inactive.

Take `O=C(COCCOCCOCCOc1cccc(CC(=O)Nc2cc(C3CCC3)[nH]n2)c1)NCCOCCOCCNc1cccc2c1C(=O)N(C1CCC(=O)NC1=O)C2=O` (centres undefined): the result in assay [1] was inactive.

Regarding `O=C(CCCOc1ccc(CC(=O)Nc2cc(C3CCC3)[nH]n2)cc1)NCCOCCOCCNc1cccc2c1C(=O)N(C1CCC(=O)NC1=O)C2=O` (centres undefined), in assay [1], the result was inactive.

As for `O=C(CCCOc1ccc(CC(=O)Nc2cc(C3CCC3)[nH]n2)cc1)NCCCOCCOCCOCCCNc1cccc2c1C(=O)N(C1CCC(=O)NC1=O)C2=O` (centres undefined), the result in assay [1] was inactive.

Turning to `O=C(COc1ccc(CC(=O)Nc2cc(C3CCC3)[nH]n2)cc1)NCCCCNc1cccc2c1C(=O)N(C1CCC(=O)NC1=O)C2=O` (centres undefined), the outcome in assay [1] was inactive.

On to `COc1ccc(CC(=O)Nc2cc(C3CCC3)[nH]n2)cc1`, for which the IC50 in assay [4] came out at 32 nM; in assay [5], 1080 nM. The values for the equilibrium dissociation constant (Kd) in assay [6] and in assay [7] were 230 nM and 1060 nM, respectively.

Take `O=C(COCCOCCOCCOc1ccc(CC(=O)Nc2cc(C3CCC3)[nH]n2)cc1)NCCCCNc1cccc2c1C(=O)N(C1CCC(=O)NC1=O)C2=O` (centres undefined): in assay [1], the outcome was inactive.

As a reminder, the DC50 is the concentration at which degradation of the target reaches its halfway point. By IC50 is commonly meant the concentration that gives 50% inhibition. Read a low IC50 as greater potency in that assay. The Kd is the free concentration of one partner at which half of the binding sites on the other are occupied at equilibrium, for simple one-to-one binding. A low value points to tighter binding.
